According to ChEMBL document CHEMBL1133191, “Non-amidine-containing 1,2-dibenzamidobenzene inhibitors of human factor Xa with potent anticoagulant and antithrombotic activity” (J Med Chem, 2000):

Assays:
[1] = molecular target: Coagulation factor X (Homo sapiens) (UniProt P00742); assay: Binding affinity for human Coagulation factor X
Outline: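 Apparent association constant with human factor Xa, determined by the method the paper cites. Each value is the mean of at least three separate experiments, with standard deviation under 20%.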

Homo sapiens = species: Homo sapiens; assay: Prothrombin time activity, concentration required to double the time of clot formation in the prothrombin time assay; type: functional
Outline: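 Prothrombin time clotting assay run as described in a cited reference. The value is the compound concentration (μM) that doubles the time to clot formation. It is the mean of at least three separate experiments, with standard deviation under 20%.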

[2] = molecular target: Vitamin K-dependent protein C (Homo sapiens) (UniProt P04070); assay: Measured for apparent association constant (binding affinity) for activated protein C
[3] = molecular target: Coagulation factor XI (Homo sapiens) (UniProt P03951); assay: Measured for apparent association constant (binding affinity) for Coagulation factor XI
[4] = molecular target: T1, Coagulation factor XII (Homo sapiens) (UniProt P00748); assay: Measured for apparent association constant (binding affinity) for Coagulation factor XII
T1 sequence (whole entry): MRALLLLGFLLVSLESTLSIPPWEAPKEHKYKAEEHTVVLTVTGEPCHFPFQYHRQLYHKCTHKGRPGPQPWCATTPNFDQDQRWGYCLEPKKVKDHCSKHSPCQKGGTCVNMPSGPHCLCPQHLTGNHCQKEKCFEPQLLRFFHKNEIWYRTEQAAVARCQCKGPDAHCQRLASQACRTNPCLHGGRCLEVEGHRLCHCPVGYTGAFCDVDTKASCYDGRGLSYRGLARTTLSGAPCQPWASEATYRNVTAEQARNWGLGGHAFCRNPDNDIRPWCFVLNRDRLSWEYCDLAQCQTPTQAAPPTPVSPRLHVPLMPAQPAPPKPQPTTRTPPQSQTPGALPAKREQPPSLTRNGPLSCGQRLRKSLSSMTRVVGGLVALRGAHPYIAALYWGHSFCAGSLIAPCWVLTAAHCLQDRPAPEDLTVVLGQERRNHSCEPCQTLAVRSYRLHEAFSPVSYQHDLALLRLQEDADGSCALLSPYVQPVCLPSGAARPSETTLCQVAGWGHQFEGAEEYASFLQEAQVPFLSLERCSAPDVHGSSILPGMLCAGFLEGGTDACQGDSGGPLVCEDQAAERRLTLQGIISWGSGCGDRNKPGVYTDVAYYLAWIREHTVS

[5] = Measured for apparent association constant (binding affinity) for Factor IIa
[6] = molecular target: Tissue-type plasminogen activator (Homo sapiens) (UniProt P00750); assay: Measured for apparent association constant (binding affinity) for Tissue type plasminogen activator
[7] = molecular target: T2, Serine protease 1 (Bos taurus) (UniProt P00760); assay: Measured for apparent association constant (binding affinity) for trypsin (bovine)
T2 sequence (whole entry): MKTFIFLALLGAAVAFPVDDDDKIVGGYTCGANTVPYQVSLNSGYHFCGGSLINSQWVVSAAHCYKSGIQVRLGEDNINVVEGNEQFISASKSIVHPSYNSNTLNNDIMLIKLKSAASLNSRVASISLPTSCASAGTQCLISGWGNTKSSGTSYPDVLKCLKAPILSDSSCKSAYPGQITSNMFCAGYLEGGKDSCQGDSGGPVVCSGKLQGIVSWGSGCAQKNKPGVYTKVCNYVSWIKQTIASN

[8] = molecular target: Urokinase-type plasminogen activator (Homo sapiens) (UniProt P00749); assay: Measured for apparent association constant (binding affinity) for Urokinase-type plasminogen activator
[9] = molecular target: Plasminogen (Homo sapiens) (UniProt P00747); assay: Measured for apparent association constant (binding affinity) for plasmin
[10] = molecular target: Prothrombin (Homo sapiens) (UniProt P00734); assay: Measured for apparent association constant (binding affinity) for Coagulation factor II

Sequence of Coagulation factor X (Homo sapiens) (P00742 41-179 limits assumed): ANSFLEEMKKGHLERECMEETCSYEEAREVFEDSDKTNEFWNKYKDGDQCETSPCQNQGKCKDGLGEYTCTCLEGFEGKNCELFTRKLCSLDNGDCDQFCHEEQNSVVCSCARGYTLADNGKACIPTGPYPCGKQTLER
Sequence of Coagulation factor X (Homo sapiens) (P00742 235-488 limits assumed): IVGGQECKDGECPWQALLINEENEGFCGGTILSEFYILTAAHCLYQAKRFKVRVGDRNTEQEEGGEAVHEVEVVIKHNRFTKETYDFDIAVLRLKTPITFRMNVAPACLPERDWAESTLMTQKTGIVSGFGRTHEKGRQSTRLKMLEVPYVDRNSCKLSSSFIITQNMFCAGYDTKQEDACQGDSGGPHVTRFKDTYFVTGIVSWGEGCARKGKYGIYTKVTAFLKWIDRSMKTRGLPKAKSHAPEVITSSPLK
Sequence of Vitamin K-dependent protein C (Homo sapiens) (P04070 43-197 limits assumed): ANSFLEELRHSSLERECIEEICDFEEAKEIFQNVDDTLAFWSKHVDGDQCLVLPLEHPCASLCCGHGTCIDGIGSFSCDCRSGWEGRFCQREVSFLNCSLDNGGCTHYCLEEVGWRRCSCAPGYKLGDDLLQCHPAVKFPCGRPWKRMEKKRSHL
Sequence of Vitamin K-dependent protein C (Homo sapiens) (P04070 212-461 limits assumed): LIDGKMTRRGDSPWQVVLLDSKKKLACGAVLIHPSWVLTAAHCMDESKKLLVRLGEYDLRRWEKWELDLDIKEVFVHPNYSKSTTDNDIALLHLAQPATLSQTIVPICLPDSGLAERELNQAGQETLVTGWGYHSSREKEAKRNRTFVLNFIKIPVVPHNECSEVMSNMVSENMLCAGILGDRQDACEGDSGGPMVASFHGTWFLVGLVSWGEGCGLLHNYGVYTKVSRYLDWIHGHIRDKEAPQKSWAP
Sequence of Coagulation factor XI (Homo sapiens) (P03951 19-387 limits assumed): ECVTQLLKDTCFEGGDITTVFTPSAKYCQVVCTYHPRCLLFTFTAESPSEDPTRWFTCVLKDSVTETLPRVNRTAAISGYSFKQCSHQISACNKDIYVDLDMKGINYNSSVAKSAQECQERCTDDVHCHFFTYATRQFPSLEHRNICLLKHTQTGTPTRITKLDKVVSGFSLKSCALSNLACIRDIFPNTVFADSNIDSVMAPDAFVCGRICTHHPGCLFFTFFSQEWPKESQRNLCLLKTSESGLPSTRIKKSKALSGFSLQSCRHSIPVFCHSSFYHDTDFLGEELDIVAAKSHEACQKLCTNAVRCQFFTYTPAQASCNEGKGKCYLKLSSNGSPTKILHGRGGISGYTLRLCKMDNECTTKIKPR
Sequence of Coagulation factor XI (Homo sapiens) (P03951 388-625 limits assumed): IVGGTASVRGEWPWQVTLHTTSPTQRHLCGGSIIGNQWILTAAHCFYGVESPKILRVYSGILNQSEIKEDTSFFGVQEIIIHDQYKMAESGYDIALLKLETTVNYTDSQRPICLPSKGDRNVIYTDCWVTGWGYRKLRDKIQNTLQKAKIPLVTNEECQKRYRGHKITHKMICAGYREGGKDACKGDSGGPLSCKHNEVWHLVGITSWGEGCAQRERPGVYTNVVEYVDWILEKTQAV
Sequence of Plasminogen (Homo sapiens) (P00747 whole entry, looked up): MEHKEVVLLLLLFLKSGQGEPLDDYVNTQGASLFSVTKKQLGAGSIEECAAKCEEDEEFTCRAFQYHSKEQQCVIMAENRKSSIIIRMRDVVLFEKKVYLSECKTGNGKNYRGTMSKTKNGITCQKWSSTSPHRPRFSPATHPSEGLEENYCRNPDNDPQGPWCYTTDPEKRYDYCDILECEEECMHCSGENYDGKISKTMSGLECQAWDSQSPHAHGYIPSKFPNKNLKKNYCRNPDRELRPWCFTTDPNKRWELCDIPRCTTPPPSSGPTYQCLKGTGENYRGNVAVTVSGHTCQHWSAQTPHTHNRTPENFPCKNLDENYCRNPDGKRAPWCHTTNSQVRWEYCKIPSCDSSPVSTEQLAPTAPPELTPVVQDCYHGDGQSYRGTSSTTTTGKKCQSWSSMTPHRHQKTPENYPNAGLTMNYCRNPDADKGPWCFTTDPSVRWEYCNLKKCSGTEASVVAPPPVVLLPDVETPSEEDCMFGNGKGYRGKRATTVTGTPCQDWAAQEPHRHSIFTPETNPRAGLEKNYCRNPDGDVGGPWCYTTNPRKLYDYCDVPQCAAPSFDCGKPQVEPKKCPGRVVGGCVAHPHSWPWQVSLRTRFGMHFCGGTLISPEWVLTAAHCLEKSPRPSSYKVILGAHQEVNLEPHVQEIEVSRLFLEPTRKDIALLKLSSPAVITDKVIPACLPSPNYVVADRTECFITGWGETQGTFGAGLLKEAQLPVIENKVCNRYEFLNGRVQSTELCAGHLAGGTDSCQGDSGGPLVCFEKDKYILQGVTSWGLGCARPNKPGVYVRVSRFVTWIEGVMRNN
Sequence of Tissue-type plasminogen activator (Homo sapiens) (P00750 36-562 limits assumed): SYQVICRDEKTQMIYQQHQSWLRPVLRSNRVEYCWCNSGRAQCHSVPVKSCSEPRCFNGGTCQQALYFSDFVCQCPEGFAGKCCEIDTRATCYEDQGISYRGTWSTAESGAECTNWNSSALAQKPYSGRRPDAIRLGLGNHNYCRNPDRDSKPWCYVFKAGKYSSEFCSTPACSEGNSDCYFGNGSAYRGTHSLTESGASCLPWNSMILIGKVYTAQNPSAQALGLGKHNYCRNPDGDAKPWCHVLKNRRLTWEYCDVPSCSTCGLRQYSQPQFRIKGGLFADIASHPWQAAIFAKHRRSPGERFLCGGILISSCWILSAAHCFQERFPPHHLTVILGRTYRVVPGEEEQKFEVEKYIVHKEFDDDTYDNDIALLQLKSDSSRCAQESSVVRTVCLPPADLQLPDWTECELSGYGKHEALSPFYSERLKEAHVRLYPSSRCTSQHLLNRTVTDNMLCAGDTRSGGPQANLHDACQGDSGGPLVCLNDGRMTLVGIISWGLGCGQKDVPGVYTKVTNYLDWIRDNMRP

K ass [1]	SMILES	PT (Homo sapiens)	also measured
1.7e+07 l M-1	COc1ccc(C(=O)Nc2ccccc2NC(=O)OC2CCN(c3ccncc3)CC2)cc1	2.6 µM	
1.2e+07 l M-1	COc1ccc(C(=O)Nc2ccccc2NC(=O)NC2CCN(c3ccncc3)CC2)cc1	2.4 µM	
2.3e+06 l M-1	COc1ccc(C(=O)Nc2ccccc2NC(=O)C2CCN(c3ccncc3)CC2)cc1	9.7 µM	
2e+07 l M-1	COc1ccc(C(=O)Nc2ccccc2NC(=O)OCC2CCN(c3ccncc3)CC2)cc1	1.9 µM	

The remaining lines, values behind:

SMILES	K ass [1]	PT (Homo sapiens)	also measured
COc1ccc(C(=O)Nc2ccccc2NC(=O)OCCC2CCN(c3ccncc3)CC2)cc1	2.5e+06 l M-1	> 15 µM	
CC(C)(C)c1ccc(C(=O)Nc2cc(C(=O)O)ccc2NC(=O)c2cccc(C(=N)N)c2)cc1	4.7e+08 l M-1	0.83 µM	
COc1ccc(C(=O)Nc2ccccc2NC(=O)c2ccc(-c3ccncc3)cc2)cc1	9.2e+06 l M-1	9.5 µM	
COc1ccc(C(=O)Nc2ccccc2NC(=O)NCC2CCN(c3ccncc3)CC2)cc1	6.2e+07 l M-1	0.96 µM	K ass [2]: < 10000 l M-1; K ass [3]: < 10000 l M-1; K ass [4]: < 10000 l M-1; K ass [5]: < 10000 l M-1; K ass [6]: < 10000 l M-1; K ass [7]: < 10000 l M-1; K ass [8]: < 10000 l M-1; K ass [9]: < 10000 l M-1
COc1ccc(C(=O)Nc2ccc(O)cc2NC(=O)c2ccc(C(C)(C)C)cc2)cc1	6.6e+06 l M-1	> 50 µM	
O=C(NCC1CCN(c2ccncc2)CC1)Nc1ccccc1NC(=O)c1ccccc1	5.9e+06 l M-1	6.2 µM	
CCOc1ccc(C(=O)Nc2ccccc2NC(=O)NCC2CCN(c3ccncc3)CC2)cc1	1.5e+07 l M-1	2.6 µM	
O=C(NCC1CCN(c2ccncc2)CC1)Nc1ccccc1NC(=O)c1ccc(Cl)cc1	1e+08 l M-1	0.58 µM	K ass [2]: < 10000 l M-1; K ass [10]: 60000 l M-1; K ass [3]: < 10000 l M-1; K ass [4]: < 10000 l M-1; K ass [7]: < 10000 l M-1; K ass [8]: < 10000 l M-1; K ass [9]: 90000 l M-1
CC(C)(C)c1ccc(C(=O)Nc2ccccc2NC(=O)NCC2CCN(c3ccncc3)CC2)cc1	40000 l M-1		
